Measured values as given in ChEMBL document CHEMBL2331484, “Synthesis and biological evaluation of scopoletin derivatives” (Bioorg Med Chem, 2013).

Each compound was assayed on HUVEC (assay: Antiproliferative activity against HUVEC assessed as growth inhibition rate after 24 hrs by MTT assay). Conditions: Homo sapiens.
Type: functional, cell-based
Method in brief: (§1)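 HUVECs (passages 3–5, primary cord isolates) seeded at 1 × 10⁴ cells/well. Medium replaced with M199 containing 1% FBS plus compound. Viability read by MTT after 24 h. Percent inhibition was calculated from A570 minus A630 of treated versus control wells, and IC50 determined. Triplicate experiments, means ± SEM.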

Structure (SMILES)	IC50 [µM]
COc1ccc(C(=O)COc2cc3oc(=O)ccc3cc2OC)cc1	37.5
COc1cc2ccc(=O)oc2cc1OCC(=O)c1ccccc1	62.4
COc1cc2ccc(=O)oc2cc1OCC1CO1 (centres undefined)	5.3

What follows are compounds tested on HUVEC (assay: Antiproliferative activity against HUVEC assessed as growth inhibition rate at 10 uM after 24 hrs by MTT assay). Conditions: Homo sapiens, read-out: GI.
Type: functional
Method in brief: as §1

Structure (SMILES)	inhibition of growth at 10 µM [%]
COc1ccc(C(=O)COc2cc3oc(=O)ccc3cc2OC)cc1	7.6
COc1cc2ccc(=O)oc2cc1OCC(=O)c1ccccc1	3.4
COc1cc2ccc(=O)oc2cc1OCC1CO1 (centres undefined)	62.2

What follows are compounds tested on HUVEC (assay: Antiproliferative activity against HUVEC assessed as growth inhibition rate at 100 uM after 24 hrs by MTT assay). Conditions: Homo sapiens, read-out: GI.
Type: functional
Method in brief: as §1

Structure (SMILES)	inhibition of growth at 100 µM [%]
COc1ccc(C(=O)COc2cc3oc(=O)ccc3cc2OC)cc1	85.6
COc1cc2ccc(=O)oc2cc1OCC(=O)c1ccccc1	83.6
COc1cc2ccc(=O)oc2cc1OCC1CO1 (centres undefined)	95.5
